Data taken from ChEMBL document CHEMBL1140994, “Ranking the selectivity of PubChem screening hits by activity-based protein profiling: MMP13 as a case study” (Bioorg Med Chem, 2009).
Calls of active or inactive are those of the source.

Tests used:
[1] = target: Stromelysin-1 (Homo sapiens) (UniProt P08254); assay: Inhibition of human recombinant MMP3 at 200 uM by HxBPyne probe-based competitive activity based protein profiling assay in presence of 5 uM HxBpane competitor
How it was run: (§1)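 Recombinant enzyme at 0.5 μM final in mouse liver soluble proteome (1 mg protein/mL in PBS). HxBPyne probe cocktail 0.5 μM total final, with inhibitor 200 μM or DMSO. Preincubated 30 min on ice, then UV 365 nm for 1 h on ice. Rhodamine-azide click chemistry, 1 h RT in dark. SDS-PAGE with in-gel fluorescence; band intensity given as % of DMSO control.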

[2] = target: Neutrophil collagenase (Homo sapiens, UniProt P22894); assay: Inhibition of human recombinant MMP8 at 200 uM by HxBPyne probe-based competitive activity based protein profiling assay in presence of 5 uM HxBpane competitor; how it was run: as §1
[3] = target: Macrophage metalloelastase (Homo sapiens) (UniProt P39900); assay: Inhibition of human recombinant MMP12 at 200 uM by HxBPyne probe-based competitive activity based protein profiling assay in presence of 5 uM HxBpane competitor; how it was run: as §1
[4] = target: T1, Disintegrin and metalloproteinase domain-containing protein 8 (Homo sapiens) (UniProt P78325); assay: Inhibition of human recombinant ADAM8 at 200 uM by HxBPyne probe-based competitive activity based protein profiling assay in presence of 5 uM HxBpane competitor; how it was run: as §1
T1 sequence (whole entry): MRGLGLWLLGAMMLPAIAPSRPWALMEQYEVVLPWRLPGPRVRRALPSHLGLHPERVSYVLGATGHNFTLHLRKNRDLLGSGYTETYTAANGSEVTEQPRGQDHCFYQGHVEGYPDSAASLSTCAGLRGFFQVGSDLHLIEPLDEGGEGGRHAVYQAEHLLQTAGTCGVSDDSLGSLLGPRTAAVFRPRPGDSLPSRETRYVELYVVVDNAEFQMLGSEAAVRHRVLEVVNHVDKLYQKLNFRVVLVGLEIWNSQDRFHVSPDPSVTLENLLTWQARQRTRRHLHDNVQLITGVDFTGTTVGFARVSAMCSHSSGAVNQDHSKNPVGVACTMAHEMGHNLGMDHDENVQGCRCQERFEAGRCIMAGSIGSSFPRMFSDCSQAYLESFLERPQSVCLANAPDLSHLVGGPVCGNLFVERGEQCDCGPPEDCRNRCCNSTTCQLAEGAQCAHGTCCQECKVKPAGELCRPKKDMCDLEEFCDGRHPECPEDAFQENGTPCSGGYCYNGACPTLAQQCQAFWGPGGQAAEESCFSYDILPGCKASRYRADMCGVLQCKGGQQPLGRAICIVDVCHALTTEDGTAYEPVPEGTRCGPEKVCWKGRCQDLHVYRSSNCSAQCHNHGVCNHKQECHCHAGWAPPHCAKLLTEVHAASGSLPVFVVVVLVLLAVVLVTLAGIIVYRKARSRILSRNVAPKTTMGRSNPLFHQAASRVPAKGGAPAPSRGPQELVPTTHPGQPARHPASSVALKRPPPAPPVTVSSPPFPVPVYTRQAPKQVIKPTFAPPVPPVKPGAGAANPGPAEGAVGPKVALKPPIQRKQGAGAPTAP

[5] = target: T2, Stromelysin-3 (Homo sapiens) (UniProt P24347); assay: Inhibition of human recombinant MMP11 at 200 uM by HxBPyne probe-based competitive activity based protein profiling assay in presence of 5 uM HxBpane competitor; how it was run: as §1
T2 sequence (whole entry): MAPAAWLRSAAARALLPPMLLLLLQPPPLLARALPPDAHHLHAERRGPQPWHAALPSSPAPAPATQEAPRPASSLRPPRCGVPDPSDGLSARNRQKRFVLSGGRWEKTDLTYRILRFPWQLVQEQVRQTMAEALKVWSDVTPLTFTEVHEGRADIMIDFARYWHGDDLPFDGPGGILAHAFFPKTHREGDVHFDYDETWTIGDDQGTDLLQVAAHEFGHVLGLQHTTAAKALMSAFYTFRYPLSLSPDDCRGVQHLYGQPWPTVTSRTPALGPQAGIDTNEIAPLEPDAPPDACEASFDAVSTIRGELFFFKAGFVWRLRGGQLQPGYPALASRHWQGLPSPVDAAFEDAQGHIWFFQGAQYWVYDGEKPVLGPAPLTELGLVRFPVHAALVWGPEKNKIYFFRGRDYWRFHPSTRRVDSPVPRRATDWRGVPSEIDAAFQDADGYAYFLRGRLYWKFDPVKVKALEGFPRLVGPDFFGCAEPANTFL

[6] = target: Matrix metalloproteinase-16 (Homo sapiens) (UniProt P51512); assay: Inhibition of human recombinant MMP16 at 200 uM by HxBPyne probe-based competitive activity based protein profiling assay in presence of 5 uM HxBpane competitor; how it was run: as §1
[7] = target: Interstitial collagenase (Homo sapiens) (UniProt P03956); assay: Inhibition of human recombinant MMP1 at 200 uM by HxBPyne probe-based competitive activity based protein profiling assay in presence of 5 uM HxBpane competitor; how it was run: as §1
[8] = target: Disintegrin and metalloproteinase domain-containing protein 12 (Homo sapiens) (UniProt O43184); assay: Inhibition of human recombinant ADAM12 at 200 uM by HxBPyne probe-based competitive activity based protein profiling assay in presence of 200 uM HxBpane competitor
How it was run: (§2)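 Metalloprotease at 1.6 μM final in PBS, without liver proteome. HxBPyne probe cocktail 20 μM final, with inhibitor 200 μM or DMSO. Preincubated 30 min on ice, then irradiated 365 nm for 1 h on ice. Rhodamine-azide click chemistry, then SDS-PAGE and in-gel fluorescence scanning. Integrated band intensity expressed as % of DMSO control.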

[9] = target: Disintegrin and metalloproteinase domain-containing protein 17 (Homo sapiens) (UniProt P78536); assay: Inhibition of human recombinant ADAM17 at 200 uM by HxBPyne probe-based competitive activity based protein profiling assay in presence of 5 uM HxBpane competitor; how it was run: as §1
[10] = target: Angiotensin-converting enzyme 2 (Homo sapiens) (UniProt Q9BYF1); assay: Inhibition of human recombinant ACE2 at 200 uM by HxBPyne probe-based competitive activity based protein profiling assay in presence of 200 uM HxBpane competitor; how it was run: as §2
[11] = target: A disintegrin and metalloproteinase with thrombospondin motifs 4 (Homo sapiens) (UniProt O75173); assay: Inhibition of human recombinant ADAMTS4 at 200 uM by HxBP-Rh probe-based competitive activity based protein profiling assay in presence of 200 uM HxBP-alkyne
How it was run: (§3)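 Enzyme 0.5 μM final, in PBS (ADAMTS4, neprilysin) or in 1 mg/mL mouse liver soluble proteome (MMP9). HxBP-Rh probe 0.5 μM final with 200 μM inhibitor or DMSO. Preincubated 30 min on ice, UV 365 nm 1 h on ice. Deglycosylated with PNGase F, then SDS-PAGE with fluorescence scanning. Activity given relative to DMSO control.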

[12] = target: Neprilysin (Homo sapiens) (UniProt P08473); assay: Inhibition of human recombinant neprilysin at 200 uM by HxBP-Rh probe-based competitive activity based protein profiling assay in presence of 200 uM HxBP-alkyne; how it was run: as §3

Measured: Activity

Chain of Neutrophil collagenase (P22894 101-467 limits assumed): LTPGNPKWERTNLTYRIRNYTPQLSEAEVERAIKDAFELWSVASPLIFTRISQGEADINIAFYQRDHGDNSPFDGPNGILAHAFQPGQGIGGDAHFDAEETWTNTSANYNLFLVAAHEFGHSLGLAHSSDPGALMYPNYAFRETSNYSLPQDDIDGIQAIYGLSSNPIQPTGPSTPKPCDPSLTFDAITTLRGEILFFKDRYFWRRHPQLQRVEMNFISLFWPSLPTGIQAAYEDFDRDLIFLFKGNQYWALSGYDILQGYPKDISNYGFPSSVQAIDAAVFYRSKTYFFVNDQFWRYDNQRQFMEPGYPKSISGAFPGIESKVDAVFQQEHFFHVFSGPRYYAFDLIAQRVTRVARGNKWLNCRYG
Chain of Matrix metalloproteinase-16 (Homo sapiens) (P51512 whole entry): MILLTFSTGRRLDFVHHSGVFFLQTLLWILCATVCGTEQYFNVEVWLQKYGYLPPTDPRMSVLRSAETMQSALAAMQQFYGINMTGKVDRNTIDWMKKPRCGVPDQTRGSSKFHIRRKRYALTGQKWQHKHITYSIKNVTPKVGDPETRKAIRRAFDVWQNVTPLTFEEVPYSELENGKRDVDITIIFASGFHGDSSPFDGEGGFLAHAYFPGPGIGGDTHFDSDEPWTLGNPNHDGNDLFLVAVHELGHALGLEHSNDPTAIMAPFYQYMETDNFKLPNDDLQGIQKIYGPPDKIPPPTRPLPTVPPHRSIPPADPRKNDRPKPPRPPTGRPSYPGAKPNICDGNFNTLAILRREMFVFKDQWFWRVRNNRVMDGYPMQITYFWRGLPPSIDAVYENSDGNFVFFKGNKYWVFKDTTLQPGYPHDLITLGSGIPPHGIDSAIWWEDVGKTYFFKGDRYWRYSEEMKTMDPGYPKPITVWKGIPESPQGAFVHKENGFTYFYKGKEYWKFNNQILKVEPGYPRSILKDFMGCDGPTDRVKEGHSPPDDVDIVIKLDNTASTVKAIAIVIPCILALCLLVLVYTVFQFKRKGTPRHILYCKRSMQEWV
Chain of Neprilysin (Homo sapiens) (P08473 whole entry): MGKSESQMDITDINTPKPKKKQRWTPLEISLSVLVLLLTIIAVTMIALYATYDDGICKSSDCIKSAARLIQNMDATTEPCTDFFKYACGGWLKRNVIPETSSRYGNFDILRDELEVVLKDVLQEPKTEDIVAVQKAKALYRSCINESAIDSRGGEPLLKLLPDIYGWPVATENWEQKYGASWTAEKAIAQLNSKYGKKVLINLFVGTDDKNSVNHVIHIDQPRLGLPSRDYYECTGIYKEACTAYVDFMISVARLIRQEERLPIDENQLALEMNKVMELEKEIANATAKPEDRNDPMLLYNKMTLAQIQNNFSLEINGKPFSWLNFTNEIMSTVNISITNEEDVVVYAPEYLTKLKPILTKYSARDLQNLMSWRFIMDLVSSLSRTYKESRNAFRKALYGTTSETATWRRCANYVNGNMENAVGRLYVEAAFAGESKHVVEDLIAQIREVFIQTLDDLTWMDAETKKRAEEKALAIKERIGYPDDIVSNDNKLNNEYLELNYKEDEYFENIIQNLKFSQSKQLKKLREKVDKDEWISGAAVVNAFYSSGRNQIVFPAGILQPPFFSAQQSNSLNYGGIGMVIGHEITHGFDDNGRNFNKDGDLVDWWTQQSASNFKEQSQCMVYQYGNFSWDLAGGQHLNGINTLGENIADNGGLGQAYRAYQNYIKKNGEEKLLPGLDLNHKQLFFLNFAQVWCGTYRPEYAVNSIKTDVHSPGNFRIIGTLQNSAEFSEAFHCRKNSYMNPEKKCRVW
Chain of Stromelysin-1 (Homo sapiens) (P08254 100-477 limits assumed): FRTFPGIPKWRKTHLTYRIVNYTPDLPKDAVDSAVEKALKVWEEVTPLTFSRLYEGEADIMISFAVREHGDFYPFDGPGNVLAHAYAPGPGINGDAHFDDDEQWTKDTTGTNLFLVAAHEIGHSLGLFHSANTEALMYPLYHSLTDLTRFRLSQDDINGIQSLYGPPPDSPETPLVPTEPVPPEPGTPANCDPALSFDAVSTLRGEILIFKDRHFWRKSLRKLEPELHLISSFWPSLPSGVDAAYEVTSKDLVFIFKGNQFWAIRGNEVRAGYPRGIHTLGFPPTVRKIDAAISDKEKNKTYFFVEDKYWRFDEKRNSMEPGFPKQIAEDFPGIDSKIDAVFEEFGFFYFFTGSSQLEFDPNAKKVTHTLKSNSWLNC
Chain of Interstitial collagenase (Homo sapiens) (P03956 whole entry, the tested form may be a part): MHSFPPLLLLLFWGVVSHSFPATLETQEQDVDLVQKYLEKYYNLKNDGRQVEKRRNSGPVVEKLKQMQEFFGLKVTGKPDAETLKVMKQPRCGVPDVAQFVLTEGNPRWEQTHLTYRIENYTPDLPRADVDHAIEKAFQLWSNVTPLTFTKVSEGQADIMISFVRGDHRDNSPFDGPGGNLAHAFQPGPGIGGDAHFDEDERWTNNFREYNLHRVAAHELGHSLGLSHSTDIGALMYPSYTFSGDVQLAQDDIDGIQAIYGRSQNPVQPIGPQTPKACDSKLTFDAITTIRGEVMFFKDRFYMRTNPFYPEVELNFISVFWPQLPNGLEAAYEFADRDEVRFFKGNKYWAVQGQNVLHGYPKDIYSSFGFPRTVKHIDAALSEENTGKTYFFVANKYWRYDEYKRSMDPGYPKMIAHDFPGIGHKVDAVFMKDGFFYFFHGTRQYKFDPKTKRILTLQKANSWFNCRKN
Chain of Macrophage metalloelastase (Homo sapiens) (P39900 106-470 limits assumed): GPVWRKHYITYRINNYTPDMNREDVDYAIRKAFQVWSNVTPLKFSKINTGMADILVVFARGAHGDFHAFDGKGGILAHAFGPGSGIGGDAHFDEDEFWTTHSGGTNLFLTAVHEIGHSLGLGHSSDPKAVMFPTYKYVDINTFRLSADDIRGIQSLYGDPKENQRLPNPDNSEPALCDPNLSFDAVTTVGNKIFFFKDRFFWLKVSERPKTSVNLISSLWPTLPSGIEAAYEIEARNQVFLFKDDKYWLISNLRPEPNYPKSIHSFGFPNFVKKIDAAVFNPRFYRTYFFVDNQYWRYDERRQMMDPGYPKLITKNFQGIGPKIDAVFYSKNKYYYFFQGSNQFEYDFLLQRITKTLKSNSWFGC
Chain of Disintegrin and metalloproteinase domain-containing protein 17 (Homo sapiens) (P78536 whole entry, the tested form may be a part): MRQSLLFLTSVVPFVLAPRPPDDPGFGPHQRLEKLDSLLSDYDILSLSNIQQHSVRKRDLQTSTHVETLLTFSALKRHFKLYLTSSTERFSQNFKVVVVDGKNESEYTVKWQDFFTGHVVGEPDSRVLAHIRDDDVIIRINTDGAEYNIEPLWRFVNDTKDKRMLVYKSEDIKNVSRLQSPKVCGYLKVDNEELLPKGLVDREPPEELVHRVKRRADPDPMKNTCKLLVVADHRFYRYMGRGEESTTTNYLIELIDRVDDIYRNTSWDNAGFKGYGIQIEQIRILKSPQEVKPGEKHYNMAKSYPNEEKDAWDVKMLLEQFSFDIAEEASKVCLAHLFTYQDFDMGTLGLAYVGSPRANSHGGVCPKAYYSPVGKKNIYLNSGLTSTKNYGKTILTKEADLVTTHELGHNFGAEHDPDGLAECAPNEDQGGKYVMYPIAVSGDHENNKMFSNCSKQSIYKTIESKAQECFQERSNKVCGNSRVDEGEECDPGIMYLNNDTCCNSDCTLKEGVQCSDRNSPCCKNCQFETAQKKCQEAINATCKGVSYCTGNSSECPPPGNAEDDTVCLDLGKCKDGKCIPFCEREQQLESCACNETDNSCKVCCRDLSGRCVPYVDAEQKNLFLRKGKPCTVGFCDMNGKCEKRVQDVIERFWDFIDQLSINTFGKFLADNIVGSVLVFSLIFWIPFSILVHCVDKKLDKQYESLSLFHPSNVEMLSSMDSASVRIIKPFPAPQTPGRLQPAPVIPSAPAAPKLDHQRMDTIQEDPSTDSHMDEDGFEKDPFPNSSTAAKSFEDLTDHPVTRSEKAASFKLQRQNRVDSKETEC
Chain of A disintegrin and metalloproteinase with thrombospondin motifs 4 (Homo sapiens) (O75173 whole entry): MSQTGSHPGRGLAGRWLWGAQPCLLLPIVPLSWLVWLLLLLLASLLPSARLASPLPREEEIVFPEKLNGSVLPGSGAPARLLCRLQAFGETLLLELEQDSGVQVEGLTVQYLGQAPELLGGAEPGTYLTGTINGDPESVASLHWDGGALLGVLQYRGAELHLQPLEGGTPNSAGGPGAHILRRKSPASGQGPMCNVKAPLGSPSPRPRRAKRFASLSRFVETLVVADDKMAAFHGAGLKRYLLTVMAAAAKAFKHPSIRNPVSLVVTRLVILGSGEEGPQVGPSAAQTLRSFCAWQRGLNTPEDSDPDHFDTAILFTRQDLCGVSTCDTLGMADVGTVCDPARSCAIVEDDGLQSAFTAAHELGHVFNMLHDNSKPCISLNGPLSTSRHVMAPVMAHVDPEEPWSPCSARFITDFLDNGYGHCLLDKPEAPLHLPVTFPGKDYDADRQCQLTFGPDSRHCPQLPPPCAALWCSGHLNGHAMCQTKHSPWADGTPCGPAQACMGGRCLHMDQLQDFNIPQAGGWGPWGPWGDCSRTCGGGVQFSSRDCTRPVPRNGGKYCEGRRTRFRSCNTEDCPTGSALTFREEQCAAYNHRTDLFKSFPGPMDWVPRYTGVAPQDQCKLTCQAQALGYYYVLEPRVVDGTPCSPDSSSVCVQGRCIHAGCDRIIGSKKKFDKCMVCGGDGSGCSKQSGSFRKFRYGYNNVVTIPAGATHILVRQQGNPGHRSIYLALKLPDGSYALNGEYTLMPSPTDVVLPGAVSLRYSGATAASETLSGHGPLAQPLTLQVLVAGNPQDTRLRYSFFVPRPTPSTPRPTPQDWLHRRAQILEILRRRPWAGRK

COc1ccc(CSc2nc(C)cc(O)n2)cc1
inactive: all assays above

Oc1nc(SCc2ccc(Cl)cc2)nc2c1CCC2
inactive: all assays above
